Assay results published in ChEMBL document CHEMBL2346534, “Design, synthesis and in vitro anti-proliferative activity of 4,6-quinazolinediamines as potent EGFR-TK inhibitors” (Eur J Med Chem, 2013).

What was measured:
Format in all cases: functional
[1] = tested on: OVCAR-3; assay: Cytotoxicity against human OVCAR3 cells assessed as cell growth at 10^-5 M after 48 hrs by SRB assay; conditions: OVCAR-3, 48 h, read-out: Activity
Method in brief: (§1)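 NCI 60-panel single-dose primary screen at 10^-5 M. Cells are grown in RPMI 1640 with 5% FBS and 2 mM L-glutamine and preincubated 24 h at 37 °C. Drug exposure is 48 h. Cells are TCA-fixed, stained with SRB and absorbance is read at 515 nm. Results are reported as percent growth of treated cells versus untreated controls, corrected using time-zero plates.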

[2] = Cytotoxicity against human EKVX cells assessed as cell growth at 10^-5 M after 48 hrs by SRB assay; conditions: read-out: Activity
Method in brief: (§2)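 NCI 60 single-dose screen at 10^-5 M. Cells in RPMI 1640 with 5% FBS and 2 mM L-glutamine, preincubated 24 h at 37 °C/5% CO2. Drug from DMSO stock, then 48 h exposure. TCA fixation, SRB staining, absorbance at 515 nm. Result given as percent growth of treated cells relative to untreated control.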

[3] = tested on: SF-268; assay: Cytotoxicity against human SF268 cells assessed as cell growth at 10^-5 M after 48 hrs by SRB assay; conditions: SF-268, 48 h, read-out: Activity; method in brief: as §1
[4] = tested on: OVCAR-4; assay: Cytotoxicity against human OVCAR4 cells assessed as cell growth at 10^-5 M after 48 hrs by SRB assay; conditions: OVCAR-4, 48 h, read-out: Activity; method in brief: as §1
[5] = tested on: A498; assay: Cytotoxicity against human A498 cells assessed as cell growth at 10^-5 M after 48 hrs by SRB assay; conditions: A498, 48 h, read-out: Activity; method in brief: as §2
[6] = tested on: 786-0; assay: Cytotoxicity against human 786-0 cells assessed as cell growth at 10^-5 M after 48 hrs by SRB assay; conditions: 786-0, 48 h, read-out: Activity; method in brief: as §2
[7] = tested on: A549; assay: Cytotoxicity against human A549 cells assessed as cell growth at 10^-5 M after 48 hrs by SRB assay; conditions: A549, 48 h, read-out: Activity; method in brief: as §2
[8] = tested on: MDA-MB-468; assay: Cytotoxicity against human MDA-MB-468 cells assessed as cell growth at 10^-5 M after 48 hrs by SRB assay; conditions: MDA-MB-468, 48 h, read-out: Activity; method in brief: as §1
[9] = tested on: OVCAR-8; assay: Cytotoxicity against human OVCAR8 cells assessed as cell growth at 10^-5 M after 48 hrs by SRB assay; conditions: OVCAR-8, 48 h, read-out: Activity; method in brief: as §1
[10] = tested on: SF-295; assay: Cytotoxicity against human SF295 cells assessed as cell growth at 10^-5 M after 48 hrs by SRB assay; conditions: SF-295, 48 h, read-out: Activity; method in brief: as §1
[11] = tested on: M14; assay: Cytotoxicity against human M14 cells assessed as cell growth at 10^-5 M after 48 hrs by SRB assay; conditions: M14, 48 h, read-out: Activity; method in brief: as §2
[12] = tested on: TK-10; assay: Cytotoxicity against human TK10 cells assessed as cell growth at 10^-5 M after 48 hrs by SRB assay; conditions: TK-10, 48 h, read-out: Activity
Method in brief: (§3)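 NCI primary single-dose screen at 10^-5 M. Cells grown in RPMI 1640 with 5% FBS and 2 mM L-glutamine, given 24 h before drug addition, then 48 h exposure at 37 °C, 5% CO2. Cells TCA-fixed, stained with SRB, read at 515 nm. Reported as percent growth of treated cells relative to untreated controls.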

[13] = tested on: SK-MEL-5; assay: Cytotoxicity against human SK-MEL-5 cells assessed as cell growth at 10^-5 M after 48 hrs by SRB assay; conditions: SK-MEL-5, 48 h, read-out: Activity; method in brief: as §1
[14] = tested on: DU-145; assay: Cytotoxicity against human DU145 cells assessed as cell growth at 10^-5 M after 48 hrs by SRB assay; conditions: DU-145, 48 h, read-out: Activity; method in brief: as §2
[15] = tested on: SK-MEL-28; assay: Cytotoxicity against human SK-MEL-28 cells assessed as cell growth at 10^-5 M after 48 hrs by SRB assay; conditions: SK-MEL-28, 48 h, read-out: Activity; method in brief: as §1
[16] = tested on: SNB-19; assay: Cytotoxicity against human SNB19 cells assessed as cell growth at 10^-5 M after 48 hrs by SRB assay; conditions: SNB-19, 48 h, read-out: Activity; method in brief: as §1
[17] = tested on: HT-29; assay: Cytotoxicity against human HT-29 cells assessed as cell growth at 10^-5 M after 48 hrs by SRB assay; conditions: HT-29, 48 h, read-out: Activity; method in brief: as §2
[18] = tested on: SK-OV-3; assay: Cytotoxicity against human SKOV3 cells assessed as cell growth at 10^-5 M after 48 hrs by SRB assay; conditions: SK-OV-3, 48 h, read-out: Activity; method in brief: as §1
[19] = tested on: K562; assay: Cytotoxicity against human K562 cells assessed as cell growth at 10^-5 M after 48 hrs by SRB assay; conditions: K562, 48 h, read-out: Activity; method in brief: as §2
[20] = tested on: OVCAR-5; assay: Cytotoxicity against human OVCAR5 cells assessed as cell growth at 10^-5 M after 48 hrs by SRB assay; conditions: OVCAR-5, 48 h, read-out: Activity; method in brief: as §1
[21] = tested on: HOP-62; assay: Cytotoxicity against human HOP62 cells assessed as cell growth at 10^-5 M after 48 hrs by SRB assay; conditions: HOP-62, 48 h, read-out: Activity; method in brief: as §2
[22] = tested on: SN12C; assay: Cytotoxicity against human SN12C cells assessed as cell growth at 10^-5 M after 48 hrs by SRB assay; conditions: read-out: Activity; method in brief: as §1
[23] = tested on: HL-60(TB); assay: Cytotoxicity against human HL-60(TB) cells assessed as cell growth at 10^-5 M after 48 hrs by SRB assay; conditions: HL-60, 48 h, read-out: Activity
Method in brief: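 NCI 60-panel single-dose screen. Cells were grown in RPMI 1640 with 5% FBS and 2 mM L-glutamine, preincubated 24 h, then exposed to compound at 10^-5 M (from DMSO stock) for 48 h at 37 °C, 5% CO2. Settled suspension cells were TCA-fixed and SRB-stained, with absorbance read at 515 nm. The value is percent growth of treated versus untreated control cells.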

[24] = tested on: SW-620; assay: Cytotoxicity against human SW620 cells assessed as cell growth at 10^-5 M after 48 hrs by SRB assay; conditions: SW-620, 48 h, read-out: Activity; method in brief: as §3
[25] = tested on: NCI-H522; assay: Cytotoxicity against human NCI-H522 cells assessed as cell growth at 10^-5 M after 48 hrs by SRB assay; conditions: NCI-H522, 48 h, read-out: Activity; method in brief: as §1
[26] = tested on: RPMI-8226; assay: Cytotoxicity against human RPMI8226 cells assessed as cell growth at 10^-5 M after 48 hrs by SRB assay; conditions: RPMI-8226, 48 h, read-out: Activity; method in brief: as §1
[27] = tested on: NCI-H226; assay: Cytotoxicity against human NCI-H226 cells assessed as cell growth at 10^-5 M after 48 hrs by SRB assay; conditions: NCI-H226, 48 h, read-out: Activity; method in brief: as §1
[28] = tested on: LOX IMVI; assay: Cytotoxicity against human LOXIMVI cells assessed as cell growth at 10^-5 M after 48 hrs by SRB assay; conditions: read-out: Activity; method in brief: as §2
[29] = tested on: U-251; assay: Cytotoxicity against human U251 cells assessed as cell growth at 10^-5 M after 48 hrs by SRB assay; conditions: U-251, 48 h, read-out: Activity; method in brief: as §3

Row | Compound | growth at 10 µM [1] | growth at 10 µM [2] | growth at 10 µM [3] | growth at 10 µM [4] | growth at 10 µM [5] | growth at 10 µM [6] | growth at 10 µM [7] | growth at 10 µM [8] | growth at 10 µM [9] | growth at 10 µM [10] | growth at 10 µM [11] | growth at 10 µM [12] | growth at 10 µM [13] | growth at 10 µM [14] | growth at 10 µM [15] | growth at 10 µM [16] | growth at 10 µM [17] | growth at 10 µM [18] | growth at 10 µM [19] | growth at 10 µM [20] | other results
1 | CCOC(=O)/C(C#N)=C\Nc1ccc2ncnc(Nc3ccc(Cl)cc3Cl)c2c1 | 67.6% | 41.7% | 73% | 95.1% | 48.7% | 82.6% | 72.1% | 56.4% | 87% | 82.2% | 106% | 44.2% | 78.3% | 55.9% | 109% | 86.4% | 79.4% | 97% | 59.7% | 82.2% | growth at 10 µM [21]: 101%; growth at 10 µM [22]: 89.5%; growth at 10 µM [23]: 108%; growth at 10 µM [24]: 100%; growth at 10 µM [25]: 95.8%; growth at 10 µM [26]: 79.5%; growth at 10 µM [27]: 99.8%; growth at 10 µM [28]: 87.5%; growth at 10 µM [29]: 81.3%
2 | NC(=O)Nc1ccc2ncnc(Nc3ccc(Cl)cc3)c2c1 | 74.2% | 22.4% | 79.7% | 91.9% | 43.4% | 85.9% | 72.5% | -7.15% | 89.5% | 90.7% | 107% | 26.5% | 89.2% | 52% | 106% | 78.6% | 91.6% | 30.2% | 71.4% | 83.6% | growth at 10 µM [21]: 86.2%; growth at 10 µM [22]: 81.9%; growth at 10 µM [23]: 99.9%; growth at 10 µM [24]: 99.1%; growth at 10 µM [25]: 66.2%; growth at 10 µM [26]: 101%; growth at 10 µM [27]: 99.8%; growth at 10 µM [28]: 95.5%; growth at 10 µM [29]: 95.7%
3 | NC(=O)Nc1ccc2ncnc(Nc3cccc(O)c3)c2c1 | 82.8% | 82.6% | 85.4% | 112% | 77.4% | 92.6% | 93.5% | 67.9% | 98.9% | 98.1% | 102% | 103% | 101% | 90.4% | 114% | 93.1% | 106% | 87.5% | 103% | 98.1% | growth at 10 µM [21]: 92.8%; growth at 10 µM [22]: 94.9%; growth at 10 µM [23]: 105%; growth at 10 µM [24]: 99.1%; growth at 10 µM [25]: 102%; growth at 10 µM [26]: 112%; growth at 10 µM [27]: 102%; growth at 10 µM [28]: 101%; growth at 10 µM [29]: 87.8%
4 | CCOC(=O)/C(C#N)=C\Nc1ccc2ncnc(Nc3ccccc3Cl)c2c1 | 95.3% | 39% | 106% | 124% | 63.7% | 91.3% | 82.4% | 34.7% | 105% | 102% | 119% | 53% | 88.3% | 62.1% | 119% | 94.5% | 100% | 107% | 88.6% | 90.1% | growth at 10 µM [21]: 99.1%; growth at 10 µM [22]: 98.8%; growth at 10 µM [23]: 95.3%; growth at 10 µM [24]: 116%; growth at 10 µM [25]: 107%; growth at 10 µM [26]: 84.3%; growth at 10 µM [27]: 116%; growth at 10 µM [28]: 93%; growth at 10 µM [29]: 96.3%
5 | CCOC(=O)/C(C#N)=C\Nc1ccc2ncnc(Nc3ccc(Cl)cc3)c2c1 | 50.2% | 20.6% | 76.1% | 89% | 53.1% | 83.1% | 66.1% | 26.6% | 83.3% | 74.3% | 106% | 51.3% | 72% | 49.2% | 105% | 88% | 86.3% | 85% | 61.4% | 92.8% | growth at 10 µM [21]: 107%; growth at 10 µM [22]: 87%; growth at 10 µM [23]: 76.2%; growth at 10 µM [24]: 97.3%; growth at 10 µM [25]: 79.8%; growth at 10 µM [26]: 62.9%; growth at 10 µM [27]: 99.3%; growth at 10 µM [28]: 87.5%; growth at 10 µM [29]: 84.7%
6 | C#Cc1cccc(Nc2ncnc3ccc(N/C=C(\C#N)C(=O)OCC)cc23)c1 | 78.7% | 31.9% | 94.4% | 94% | 82.5% | 91.7% | 85.1% | 40.4% | 94.8% | 95.6% | 114% | 65.5% | 89.4% | 69.9% | 103% | 85.1% | 98% | 97% | 96.4% | 89.5% | growth at 10 µM [21]: 99.9%; growth at 10 µM [22]: 97.1%; growth at 10 µM [23]: 97.5%; growth at 10 µM [24]: 105%; growth at 10 µM [25]: 86.3%; growth at 10 µM [26]: 101%; growth at 10 µM [27]: 89.8%; growth at 10 µM [28]: 103%; growth at 10 µM [29]: 85.4%
